According to ChEMBL document CHEMBL3997766, “Synthesis and pre-clinical studies of new amino-acid ester thiazolide prodrugs” (Eur J Med Chem, 2017):
Each block holds one compound with its values, some of them ahead of it.

What was measured:
[1] = tested on: Rattus norvegicus; assay: Drug metabolism in Sprague-Dawley rat assessed as RM-4848-glucuronide formation at 6.4 mg/kg, iv measured at 0.25 to 1 hrs post dose; type: ADME, organism-based; details: in vivo
[2] = tested on: Rattus norvegicus; assay: AUC (0 to t) in Sprague-Dawley rat assessed as RM-4848-glucuronide level in plasma at 30 mg/kg, po administered as single dose; type: ADME, organism-based; details: in vivo
In short: (§1)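 Rats in groups of three received one compound as a single oral dose (30 mg/kg) or a single intravenous injection (6 mg/kg), with four compounds studied separately. Serial blood samples were drawn at 5, 10, 15 and 30 min and at 1, 2, 4, 8, 23 and 24 h post-dose. Plasma parent drug and metabolites were quantified and PK parameters were derived.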

[3] = tested on: Plasma; assay: Drug metabolism in Sprague-Dawley rat assessed as RM-4848-glucuronide formation in plasma at 6 mg/kg, iv administered as single dose; type: ADME, organism-based; details: in vivo; in short: as §1
[4] = tested on: Rattus norvegicus; assay: AUC (0 to t) in Sprague-Dawley rat assessed as RM-4848 level in plasma at 6 mg/kg, iv administered as single dose; type: ADME, organism-based; details: in vivo; in short: as §1
[5] = tested on: Plasma; assay: Drug metabolism in Sprague-Dawley rat assessed as RM-4848 formation in plasma at 6.4 mg/kg, iv measured at 1 to 4 hrs post dose; type: ADME, organism-based; details: in vivo
[6] = tested on: Rattus norvegicus; assay: Cmax in Sprague-Dawley rat assessed as RM-4848-glucuronide level at 6 mg/kg, iv administered as single dose; type: ADME, organism-based; set-up: dose 6 mg/kg, route intravenous; details: in vivo; in short: as §1
[7] = tested on: Rattus norvegicus; assay: Elimination half life in Sprague-Dawley rat assessed as RM-4848-glucuronide level at 6.4 mg/kg, iv; type: ADME, organism-based; details: in vivo
[8] = tested on: Rattus norvegicus; assay: Tmax in Sprague-Dawley rat assessed as RM-4848-glucuronide level in plasma at 30 mg/kg, po administered as single dose; type: ADME, organism-based; details: in vivo
In short: (§2)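 Rats in groups of three got a single oral dose (30 mg/kg) or a single intravenous injection (6 mg/kg). Serial blood samples were taken at 5, 10, 15 and 30 min and at 1, 2, 4, 8, 23 and 24 h post-dose for plasma drug and glucuronide levels. Bioavailability came from oral versus intravenous AUC after dose correction to 30 mg/kg.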

[9] = tested on: Rattus norvegicus; assay: Cmax in Sprague-Dawley rat assessed as RM-4848 level in plasma at 30 mg/kg, po administered as single dose; type: ADME, organism-based; set-up: dose 30 mg/kg, route oral; details: in vivo; in short: as §1
[10] = tested on: Rattus norvegicus; assay: AUC (0 to t) in Sprague-Dawley rat assessed as RM-4848-glucuronide level at 6 mg/kg, iv administered as single dose; type: ADME, organism-based; details: in vivo; in short: as §1
[11] = tested on: Rattus norvegicus; assay: Tmax in Sprague-Dawley rat assessed as RM-4848-glucuronide formation at 6.4 mg/kg, iv; type: ADME, organism-based; details: in vivo; in short: as §2
[12] = tested on: Rattus norvegicus; assay: Cmax in Sprague-Dawley rat assessed as RM-4848-glucuronide level in plasma at 30 mg/kg, po administered as single dose; type: ADME, organism-based; set-up: dose 30 mg/kg, route oral; details: in vivo; in short: as §1
[13] = tested on: Plasma; assay: Drug metabolism in Sprague-Dawley rat assessed as RM4848-glucuronide formation in plasma at 30 mg/kg, po measured at 0.25 to 0.5 post dose; type: ADME, organism-based; details: in vivo; in short: as §1
[14] = tested on: Rattus norvegicus; assay: Elimination half life in Sprague-Dawley rat assessed as RM-4848 level in plasma at 6.4 mg/kg, iv; type: ADME, organism-based; details: in vivo
[15] = tested on: Rattus norvegicus; assay: Oral bioavailability in Sprague-Dawley rat assessed as RM-4848 level in plasma at 30 mg/kg administered as single dose; type: ADME, organism-based; details: in vivo
In short: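 Groups of three rats received a single oral dose (30 mg/kg) or intravenous dose (6 mg/kg), with serial blood sampling from 5 min to 24 h. Absolute bioavailability came from the AUC after oral versus intravenous dosing, with the AUC corrected for dose to 30 mg/kg.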

[16] = tested on: Rattus norvegicus; assay: Elimination half life in Sprague-Dawley rat assessed as RM-4848 level in plasma at 30 mg/kg, po administered as single dose; type: ADME, organism-based; details: in vivo; in short: as §1
[17] = tested on: Rattus norvegicus; assay: Elimination half life in Sprague-Dawley rat assessed as RM-4848-glucuronide level at 30 mg/kg, po administered as single dose; type: ADME, organism-based; details: in vivo; in short: as §1
[18] = tested on: Plasma; assay: Drug metabolism in Sprague-Dawley rat assessed as RM-4848 formation in plasma at 30 mg/kg, po measured at 0.25 to 0.5 post dose; type: ADME, organism-based; details: in vivo; in short: as §1
[19] = tested on: Rattus norvegicus; assay: Cmax in Sprague-Dawley rat assessed as RM-4848 level in plasma at 6 mg/kg, iv administered as single dose; type: ADME, organism-based; set-up: dose 6 mg/kg, route intravenous; details: in vivo; in short: as §1
[20] = tested on: Rattus norvegicus; assay: AUC (0 to t) in Sprague-Dawley rat assessed as RM-4848 level in plasma at 30 mg/kg, po administered as single dose; type: ADME, organism-based; details: in vivo; in short: as §1
[21] = tested on: Rattus norvegicus; assay: Elimination half life in Sprague-Dawley rat assessed as RM-4848 level in plasma at 6.2 mg/kg, iv; type: ADME, organism-based; details: in vivo
[22] = tested on: Plasma; assay: Drug metabolism in Sprague-Dawley rat assessed as RM-4848 formation in plasma at 30 mg/kg, po administered as single dose measured at 0.083 to 4 hrs post dose; type: ADME, organism-based; details: in vivo; in short: as §1
[23] = tested on: Rattus norvegicus; assay: Tmax in Sprague-Dawley rat assessed as RM-4848-glucuronide level in plasma at 6.2 mg/kg, iv; type: ADME, organism-based; details: in vivo; in short: as §2
[24] = tested on: Rattus norvegicus; assay: Tmax in Sprague-Dawley rat assessed as RM-4848 level in plasma at 6.2 mg/kg, iv; type: ADME, organism-based; details: in vivo; in short: as §2
[25] = tested on: Plasma; assay: Drug metabolism in Sprague-Dawley rat assessed as RM-4848-glucuronide formation in plasma at 6.2 mg/kg, iv at 0.083 hrs post dose; type: ADME, organism-based; details: in vivo
[26] = tested on: Plasma; assay: Drug metabolism in Sprague-Dawley rat assessed as RM-4848-glucuronide formation in plasma at 30 mg/kg, po administered as single dose; type: ADME, organism-based; details: in vivo; in short: as §1
[27] = tested on: Rattus norvegicus; assay: Tmax in Sprague-Dawley rat assessed as RM4848-glucuronide level in plasma at 30 mg/kg, po administered as single dose; type: ADME, organism-based; details: in vivo; in short: as §2
[28] = tested on: Rattus norvegicus; assay: Elimination half life in Sprague-Dawley rat assessed as RM-4848-glucuronide level at 6.2 mg/kg, iv; type: ADME, organism-based; details: in vivo
[29] = tested on: Plasma; assay: Drug level in Sprague-Dawley rat plasma treated with RM5064 at 30 mg/kg, po administered as single dose; type: ADME, organism-based; details: in vivo; in short: as §1
[30] = tested on: Rattus norvegicus; assay: Drug level in Sprague-Dawley rat treated with RM5064 at 6.4 mg/kg, iv measured at 0.25 to 1 hrs post dose; type: ADME, organism-based; details: in vivo
[31] = tested on: Plasma; assay: Drug level in Sprague-Dawley rat plasma treated with RM5038 at 6 mg/kg, iv administered as single dose; type: ADME, organism-based; details: in vivo; in short: as §1
[32] = tested on: Rattus norvegicus; assay: Drug level in Sprague-Dawley rat treated with RM5038 at 6.4 mg/kg, iv measured at 0.25 to 1 hrs post dose; type: ADME, organism-based; details: in vivo
[33] = tested on: Plasma; assay: Drug level in Sprague-Dawley rat plasma treated with RM-5061 at 10 to 75 mg/kg administered via oral gavage qd for 28 consecutive days; type: ADME, organism-based; details: in vivo
In short: (§3)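 In a sub-acute study, Sprague-Dawley rats were dosed once daily for 28 consecutive days at 10, 30 or 75 mg/kg, given as a yellow suspension. There were four groups of up to 30 rats each (15M/15F) to assess systemic exposure.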

[34] = tested on: Canis familiaris; assay: Drug level in Beagle dog plasma treated with RM-5061 up to 25 mg/kg administered orally as gelatin capsule once daily for 28 days measured on day 1 and 29; type: ADME, organism-based, Canis lupus familiaris; details: in vivo, po, 672 h
In short: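 Beagle dogs received the drug orally in a single gelatin capsule at 5, 15 or 25 mg/kg once daily for 28 consecutive days in a sub-acute toxicity study assessing systemic exposure.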

[35] = tested on: Plasma; assay: Elimination half life in Sprague-Dawley rat assessed as tizoxanide-glucuronide level in plasma at 10 to 75 mg/kg administered via oral gavage qd for 28 consecutive days; type: ADME, organism-based; details: in vivo; in short: as §3

Drug metabolism [1]: Metabolite_Detected | AUCt [2]: 10040 ng·h/mL | Drug metabolism [3]: Metabolite_Detected | AUCt [4]: 3480 ng·h/mL | Drug metabolism [5]: Metabolite_Detected | Cmax [6]: 17300 ng/mL | beta t1/2 [7]: 2.5 to 3.2 h | Tmax [8]: 0.25 to 0.5 h | Cmax [9]: 101 ng/mL | AUCt [10]: 19400 ng·h/mL | Tmax [11]: 0.25 to 1 h | Cmax [12]: 2080 ng/mL | Drug metabolism [13]: Metabolite_Detected | beta t1/2 [14]: 0.67 h | F [15]: 1% | beta t1/2 [16]: 3 h | beta t1/2 [17]: 6.14 h | Drug metabolism [18]: Metabolite_Detected | Cmax [19]: 9980 ng/mL | AUCt [20]: 130 ng·h/mL
SMILES: CC(=O)Oc1ccccc1C(=O)Nc1ncc(Cl)s1

beta t1/2 [21]: 0.91 h | AUCt [2]: 19400 ng·h/mL | Drug metabolism [22]: Metabolite_Detected | AUCt [4]: 631 ng·h/mL | Tmax [23]: 0.25 to 0.5 h | Cmax [6]: 5570 ng/mL | Tmax [24]: 4.98 min | Drug metabolism [25]: Metabolite_Detected | Cmax [9]: 622 ng/mL | Drug metabolism [26]: Metabolite_Detected | AUCt [10]: 7610 ng·h/mL | Cmax [12]: 7290 ng/mL | Tmax [27]: 0.5 h | F [15]: 23% | beta t1/2 [16]: 1.4 to 2.6 h | beta t1/2 [17]: 3.43 h | Cmax [19]: 2650 ng/mL | beta t1/2 [28]: 3.15 h | AUCt [20]: 715 ng·h/mL
SMILES: CC(C)(C)[C@H](N)C(=O)Oc1ccccc1C(=O)Nc1ncc(Cl)s1.Cl

Drug metabolism [29]: Metabolite_Detected | Drug metabolism [30]: Metabolite_Detected | Drug metabolism [31]: Metabolite_Detected | Drug metabolism [32]: Metabolite_Detected
SMILES: O=C(Nc1ncc(Cl)s1)c1ccccc1O[C@@H]1O[C@H](C(=O)O)[C@@H](O)[C@H](O)[C@H]1O

Drug metabolism [33]: Metabolite_Detected | Drug metabolism [34]: Metabolite_Detected | beta t1/2 [35]: 1.5 to 11 h
SMILES: O=C(Nc1ncc([N+](=O)[O-])s1)c1ccccc1O[C@@H]1O[C@H](C(=O)O)[C@@H](O)[C@H](O)[C@H]1O
